Rtt109 Vps75: blocks Candida albicans Rtt109/Vps75 acetyltransferase activity; Q5AAJ8; purified Rtt109/Vps75, ThioGlo CoA-SH fluorescence, 4 h; inhibition, % at 34.9 µM; hit rate 0.16% among 330,000;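 active = inhibition of at least 50% in every replicate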
T cell HTS: T cell immune modulation candidate; hit rate 0.068% among 330,000; AID 2052; response (vesicle binding), % at 7 µM; 2C CD8+ T cell-vesicle binding, flow cytometry; hits give low values;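 active = response, share of CD8 T cells binding vesicles, and their 90th percentile fluorescence all below set limits, cut at about 80% in these data, passing the limit was not always enough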;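 also: values below 100% mean blocked vesicle binding to the CD8+ T cells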
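Also added: QL9-peptide-loaded Drosophila micro-vesicles bearing Ld, ICAM-1 and B7-1; Test system: purified 2C TCR transgenic mouse naive CD8+ T cells; Measured by: cytometric PE anti-B7-1 and Alexa647 anti-CD8 signals after 1% paraformaldehyde fixation; Timing: binding step 1.5 h, 37 °C, antibody labelling 20 min, ice.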
NR3A LBD binder: modulates the human NR3A ligand-binding domain; NR3A LBD differential scanning fluorimetry, Tm shift; 0% = protein alone, 100% = glycine-bound protein; Tm shift relative to glycine control, % at 25 µM; hit rate 2.5% among 340,000; AID 1259313;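 active = melting temperature shift of at least 10% of the positive control shift, at one fixed dose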
GASC-1 inh: blocks human GASC-1 demethylase activity; GST-JMJD2C(1-420) H3K9me3 demethylation, DELFIA europium; inhibition, % at 2.35 µM; hit rate 0.069% among 330,000; AID 2099;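 active = more than half of a compound's replicate wells show inhibition beyond 50%, single wells judged on their own value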;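 also: signal counts dimethyl H3K9 product captured on neutravidin plate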
Target sequence (Q9H3R0 1-420 limits assumed): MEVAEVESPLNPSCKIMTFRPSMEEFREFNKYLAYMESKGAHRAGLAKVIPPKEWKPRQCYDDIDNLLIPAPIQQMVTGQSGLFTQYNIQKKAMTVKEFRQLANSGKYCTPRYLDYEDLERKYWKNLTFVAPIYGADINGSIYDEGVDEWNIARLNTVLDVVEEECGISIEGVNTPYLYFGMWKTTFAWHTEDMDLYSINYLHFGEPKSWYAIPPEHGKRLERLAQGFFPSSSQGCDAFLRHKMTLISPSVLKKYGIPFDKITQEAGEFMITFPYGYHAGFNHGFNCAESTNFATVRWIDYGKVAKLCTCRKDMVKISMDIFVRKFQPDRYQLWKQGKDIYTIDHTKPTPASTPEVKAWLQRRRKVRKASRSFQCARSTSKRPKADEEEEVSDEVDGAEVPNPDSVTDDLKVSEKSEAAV
Each line names hits and unclear results; the compound was inactive in the other large screens. Compounds with a hit are over-represented: about 2.8% of the library has one in this group of screens.

COC(=O)C(C)SC1=N/C(=C/c2ccc(-n3cncn3)cc2)C(=O)N1 (stereo unspecified)	none
Cc1ccc(NC(=O)CN2C(=O)NC(Cc3ccccc3)C2=O)cc1Cl (stereo unspecified)	NR3A LBD binder 15
O=C(O)c1cccc(S(=O)(=O)Nc2ccccc2-c2ccccc2)c1	none
CC(C)C[C@H]1CNC(=S)N1CC1CCCN1C[C@H](CC(C)C)N1C[C@H](Cc2ccc(O)cc2)N(CC2CCCCC2)C1=S (stereo partly specified)	NR3A LBD binder 11.9 (no result: T cell HTS, GASC-1 inh)
Cc1cccc(NC(=O)CN(C)S(=O)(=O)c2ccc3c(c2)n(C)c(=O)c(=O)n3C)c1C	NR3A LBD binder 13.4
CC(C)N(C)Cc1nnnn1CC(=O)NCCc1cccc(C(F)(F)F)c1	none
C=CCn1c(O)c(N=Nc2ccccc2O)c2ccccc21	NR3A LBD binder 15
CCN(CC)C(=O)c1ccc(COc2ccc(Cl)c(C)c2)o1	none
Nc1cccc(Oc2c(F)c(F)c(Oc3cccc(N)c3)c(F)c2F)c1	NR3A LBD binder 22.8
Cc1cccc2sc(N(CCN(C)C)C(=O)c3cc(Cl)sc3Cl)nc12	NR3A LBD binder 11
Cc1ccc(C(=O)Nc2nc3ccc(S(C)(=O)=O)cc3s2)s1	none
N=c1oc2cc(O)ccc2cc1C(=O)Nc1ccc(Cl)cc1	NR3A LBD binder 20
Cc1csc(=Nc2ccccc2)n1C	none (no result: Rtt109 Vps75)
CCCCOC(=O)CSc1nc(N)c(C#N)c(-c2ccc(OCC)cc2)c1C#N	none
COc1ccc(S(=O)(=O)N(C)C)cc1NC(=O)CSC(C)C(=O)Nc1cc(C)on1 (stereo unspecified)	none
O=C(CN(C1CCCCC1)S(=O)(=O)c1ccc(F)cc1)NCC1CCCO1 (stereo unspecified)	none (no result: T cell HTS, GASC-1 inh)
CCC(=O)Nc1nc(C)c(-c2csc(Nc3ccccn3)n2)s1	NR3A LBD binder 25
Cc1c(Cc2ccccc2)c(=O)oc2c(O)c(O)ccc12	NR3A LBD binder 10.1 (no result: T cell HTS)
CSc1cccc(N2CC(C(=O)NCCC3=CCCCC3)CC2=O)c1 (stereo unspecified)	none
Cc1ccc(NC(=O)c2csc(-c3ccccc3)c2C)cc1	none (no result: T cell HTS, GASC-1 inh)
Cc1cccc(OCCNC(=S)NC(=O)c2cncc(Br)c2)c1	NR3A LBD binder 10
CCCc1cc(-c2n[nH]c(C)c2-c2ccc(C(=O)OCC)o2)c(O)cc1O	NR3A LBD binder 35
N#CCCN(C(=O)COC(=O)CCc1nc2ccccc2c(=O)[nH]1)c1ccccc1F	NR3A LBD binder 13
O=C(O)c1cccc2c1-c1ccc(Cl)cc1C2=O	NR3A LBD binder 14 (no result: T cell HTS, GASC-1 inh)
CCOC(=O)c1cc2ccc(OC)c(OC)c2c(=O)s1	none
Cc1ccc(C)c(N2CCN(S(=O)(=O)c3ccc4c(c3)CC(=O)N4C)CC2)c1	none
O=C(Nc1ccc2c(c1)OCO2)N1CCN(c2ccccc2Cl)CC1	NR3A LBD binder 27.4
COCC(=O)N1CCC(Oc2ccc(C(=O)NCc3cc(C)n(C)n3)cc2)CC1	none
NC1=NC(=O)CC(C(=O)NCCc2ccccc2)S1 (stereo unspecified)	NR3A LBD binder 10
O=[N+]([O-])c1ccc(O)c(/C=N\N=C2c3ccccc3-c3ccccc32)c1	NR3A LBD binder 14
O=C(Cn1nc(-c2ccccc2)oc1=O)OCC(=O)c1ccc(F)c(F)c1	none
COc1ccc(-c2ccc(-c3noc(C)n3)c(OC)n2)cc1	none
COc1cc(C(=O)Nc2ccc(NC(=O)C3CCCCC3)nc2)cc(OC)c1OC	none (no result: T cell HTS)
CCOc1ccccc1NC(=O)c1ccc(OCC(=O)N2CCOCC2)c(OC)c1	none
O=C1OC[C@H]2CCCN2C(=O)[C@@H](CC(=O)N(CCO)Cc2ccccc2)C/C=C\CC[C@H]1Cc1ccc(F)cc1	none
c1cncc(-c2nc3cc4ccccc4cc3[nH]2)c1	NR3A LBD binder 22
O=C(CNC(=O)c1ccccc1F)OC(C(=O)Nc1cc(C(F)(F)F)ccc1Cl)c1ccccc1 (stereo unspecified)	none
COc1ccc2nc(NC(=S)N(C)C)sc2c1	NR3A LBD binder 24
O=C(Nc1cc(S(=O)(=O)N2CCCCC2)ccc1O)c1ccccc1NS(=O)(=O)c1ccc(F)cc1	NR3A LBD binder 21
O=c1[nH]c(SCc2ccccc2F)nc2ccccc12	none (no result: Rtt109 Vps75)
COc1ccc(Nc2nc(-c3cccs3)nc3ccccc23)cc1	NR3A LBD binder 27
O=[N+]([O-])c1ccc(Nc2ccc(Cl)cc2)nc1	NR3A LBD binder 11
CS(=O)(=O)c1ccccc1C(=O)Nc1ccc(-c2nc3ccccc3o2)cc1	none
O=C(Nc1ccc(Cl)c(Cl)c1)N1CCCCCC1	none
COc1ccc(C=NNC(=S)NN=Cc2ccc(OC)c(OC)c2)cc1OC	none (no result: T cell HTS, GASC-1 inh)
CSc1nc(SCC(=O)NCC2CCCO2)c2c3c(sc2n1)CN(C)CC3 (stereo unspecified)	none (no result: Rtt109 Vps75)
CC(C)=CCc1c2c(c3occ(-c4ccc(O)cc4)c(=O)c3c1O)C=CC(C)(C)O2	NR3A LBD binder 25
O=C(Nc1cccc(C(F)(F)F)c1)C(Sc1ncnc2ccccc12)c1ccccc1 (stereo unspecified)	NR3A LBD binder 18
Cc1ccc(NC(=O)N2N=C(c3ccc(F)cc3)CC2c2ccc(F)cc2)cc1 (stereo unspecified)	NR3A LBD binder 18.8
Nc1nc(Nc2ccccc2)nc2ccccc12	none
O=C1c2ccccc2NC(c2ccc(-c3ccc(C(F)(F)F)cc3)o2)N1O (stereo unspecified)	NR3A LBD binder 23 (no result: GASC-1 inh)
COc1ccc(NC(=O)Cn2nnc(-c3ccccc3NS(=O)(=O)c3ccccc3)n2)cc1	NR3A LBD binder 17.4
CCOc1ccc(/C=N/NC(=O)c2[nH]c3ccc(C)cc3c2C)cc1	NR3A LBD binder 26
O=S(=O)(c1ccccc1)N1CCn2c(nc3ccccc32)C1	none
CC(C)(OC(=O)c1cccs1)c1cc2ccccc2c(=O)o1	none
CC(C)COP(=O)(OCC(C)C)C(Nc1ccccc1)c1ccc2c(c1)OCO2 (stereo unspecified)	none
COc1ccccc1C(=O)NCCOc1ccc(C)c(C)c1	none
COc1ccc(/C=N/NC(=O)c2ccc(CN3c4cccc5cccc(c45)S3(=O)=O)cc2)cc1	NR3A LBD binder 22
CN1CCN(C(=O)c2ccc(N3CCCC3=O)cc2)CC1	NR3A LBD binder 333.5
O=C(c1ccc(N2CCCC2=O)cc1)N1CCOCC1	none
Cc1ccc(C(C)C)c(OCC(=O)NNCC(=O)Nc2cccc(F)c2)c1	none
COc1ccc(F)cc1S(=O)(=O)Nc1cc2c3c(c1)CCC(=O)N3CCC2	none
CC(=O)Nc1sc(C)c(C)c1C(=O)OCC(=O)NCc1ccc(F)cc1	none
CN=C1S/C(=C/c2cn(CC(=O)OC)c3ccccc23)C(=O)N1C	NR3A LBD binder 12
C#CCOCCOCCOCCNc1nc(N2CCN(C(=O)CCCCCCCCCCNC(=O)[C@H](CO)n3cc(CCCSC)nn3)CC2)nc(N2CCN(C(=O)CCCCCCCCCCNC(=O)[C@H](CCCN=C(N)N)n3cc(C[C@@H](C)CC)nn3)CC2)n1	Rtt109 Vps75 inconclusive, GASC-1 inh 57.4
Cc1ccc(S(=O)(=O)N2CCN(C(=O)c3cc(S(=O)(=O)N4CCOCC4)ccc3Cl)CC2)c(C)c1	NR3A LBD binder 12 (no result: T cell HTS, GASC-1 inh)
